Measurements: ChEMBL document CHEMBL5104102, “Discovery of FtsZ inhibitors by virtual screening as antibacterial agents and study of the inhibition mechanism” (RSC Med Chem, 2022)
Values after ≈ are worked out from the molar mass of the structure shown. Blank lines part the entries; values can stand above or below the molecule they belong to. Active and inactive are the calls of the source. The calls are words filed in the database; no cut-off is given here.

Columns and labels:
Bacillus subtilis [1] = assay: Antibacterial activity against Bacillus subtilis 168 assessed as inhibition of bacterial growth incubated for 18 hrs by CLSI protocol based two-fold serial dilution assay; format: functional
Outline: (§1)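 B. subtilis 168 or E. coli ATCC 25922 was grown in MHB and tested by CLSI-based broth microdilution. An overnight culture (37 °C, 250 rpm) was diluted tenfold, grown 2 h, and set to 5 × 10^6 CFU mL−1 by A600. Cells were added to two-fold serial compound dilutions (1% DMSO) and incubated 18 h at 37 °C. Read-out was A600, in duplicate. MIC was the lowest concentration giving A600 < 0.1.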

Staphylococcus aureus [2] = assay: Antibacterial activity against Staphylococcus aureus 29213 assessed as inhibition of bacterial growth incubated for 18 hrs by CLSI protocol based two fold serial dilution method; format: functional
Outline: as §1, with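 “S. aureus” for “B. subtilis 168 or E. coli”, “29213” for “25922”, “CAMHB” for “MHB”, “mL−1.” for “mL−1 by A600.”, “with” for “giving”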

Escherichia coli [3] = assay: Antibacterial activity against Escherichia coli 25922 assessed as inhibition of bacterial growth incubated for 18 hrs by CLSI protocol based two fold serial dilution method; format: functional; outline: as §1
Staphylococcus aureus [4] = assay: Antibacterial activity against methicillin-resistant Staphylococcus aureus BAA 41 assessed as inhibition of bacterial growth incubated for 18 hrs by CLSI protocol based two fold serial dilution method; format: functional
Outline: (§2)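 CAMHB culture grown overnight at 37 °C with shaking at 250 rpm, diluted 10-fold, and grown 2 h. Inoculum set to 5 × 10^6 CFU mL−1 by A600. Compounds in DMSO were serially diluted two-fold, with 1% DMSO per well. Read at A600 after 18 h at 37 °C. MIC is the lowest concentration giving A600 < 0.1. Run in duplicate.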

Staphylococcus aureus [5] = assay: Antibacterial activity against methicillin-resistant Staphylococcus aureus BAA 44 assessed as inhibition of bacterial growth incubated for 18 hrs by CLSI protocol based two fold serial dilution method; format: functional; outline: as §2
Staphylococcus aureus [6] = assay: Antibacterial activity against methicillin-resistant Staphylococcus aureus ATCC 43300 assessed as inhibition of bacterial growth incubated for 18 hrs by CLSI protocol based two fold serial dilution method; format: functional; outline: as §2
Staphylococcus aureus [7] = assay: Antibacterial activity against methicillin-resistant Staphylococcus aureus ATCC 33591 assessed as inhibition of bacterial growth incubated for 18 hrs by CLSI protocol based two fold serial dilution method; format: functional; outline: as §2
Staphylococcus aureus [8] = assay: Antibacterial activity against methicillin-resistant Staphylococcus aureus ATCC 33592 assessed as inhibition of bacterial growth incubated for 18 hrs by CLSI protocol based two fold serial dilution method; format: functional; outline: as §2
Staphylococcus aureus [9] = assay: Antibacterial activity against methicillin-resistant Staphylococcus aureus BAA 1720 assessed as inhibition of bacterial growth incubated for 18 hrs by CLSI protocol based two fold serial dilution method; format: functional; outline: as §2
Escherichia coli [10] = assay: Synergistic antibacterial activity against Escherichia coli 25922 assessed as inhibition of bacterial growth incubated for 18 hrs in presence of PMBN by checkerboard assay; format: functional
Outline: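 E. coli ATCC 25922 was tested in MHB by the broth microdilution format with two-fold serial compound dilutions. Polymyxin B nonapeptide was added to each well at 20 μg mL−1 final before adding bacteria at 5 × 10^5 CFU mL−1. Growth was read by A600.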

Staphylococcus aureus [11] = assay: Synergistic antibacterial activity against methicillin-resistant Staphylococcus aureus BAA 41 assessed as inhibition of bacterial growth incubated for 18 hrs in presence of methicillin by checkerboard assay; format: functional
Outline: (§3)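 Checkerboard: test compound serially diluted two-fold across the plate and methicillin serially diluted down it. Bacteria added at 5 × 10^5 CFU mL−1. Incubated at 37 °C for 16–24 h, then growth read at A600. Untreated-cell columns included. FICI calculated from the combination MICs.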

Staphylococcus aureus [12] = assay: Synergistic antibacterial activity against methicillin-resistant Staphylococcus aureus BAA 41 assessed as FICI incubated for 18 hrs in presence of methicillin by checkerboard assay; format: functional; outline: as §3
Bacillus subtilis [13] = assay: Antibacterial activity against Bacillus subtilis 168 assessed as cell elongation at 0.5 ug/ml incubated for 4 hrs by phase-contrast microscopy; format: functional; conditions: dose 0.5 µg/ml
Outline: (§4)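 B. subtilis 168 overnight culture was diluted tenfold into fresh medium and grown 2 h. It was then adjusted to A600 = 0.01, given compound, and incubated 4 h at 37 °C; 1% (v/v) DMSO was the control. Cells were harvested, resuspended in LB, mounted on 1.2% agarose pads and imaged by phase contrast. Lengths of 100 cells per condition were measured to give length distributions and averages.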

Bacillus subtilis [14] = assay: Antibacterial activity against Bacillus subtilis 168 assessed as cell length at 0.5 ug/ml incubated for 4 hrs by phase-contrast microscopy; format: functional; conditions: dose 0.5 µg/ml; outline: as §4
[15] = target: T1, Cell division protein FtsZ (Bacillus subtilis (strain 168)) (UniProt P17865); assay: Inhibition of GFP-tagged FtsZ in Bacillus subtilis 168 assessed as inhibition of z-ring formation at 0.125 ug/ml incubated for 4 hrs by FM 5-96 dye based super-resolution microscopy; conditions: dose 0.125 µg/ml
T1 sequence (whole entry): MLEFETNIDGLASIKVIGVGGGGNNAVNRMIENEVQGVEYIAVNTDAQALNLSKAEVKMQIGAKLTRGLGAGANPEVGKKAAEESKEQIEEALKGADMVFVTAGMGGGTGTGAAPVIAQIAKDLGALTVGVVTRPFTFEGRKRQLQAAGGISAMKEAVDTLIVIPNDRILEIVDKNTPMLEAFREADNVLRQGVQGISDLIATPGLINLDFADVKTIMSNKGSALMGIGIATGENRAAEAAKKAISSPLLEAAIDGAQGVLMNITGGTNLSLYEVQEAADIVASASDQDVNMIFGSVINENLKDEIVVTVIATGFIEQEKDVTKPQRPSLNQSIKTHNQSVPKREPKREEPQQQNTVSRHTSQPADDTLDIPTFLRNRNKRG
Outline: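 B. subtilis 168 carried an IPTG-inducible FtsZ-GFP plasmid and was grown overnight at 37 °C in LB with 30 μg mL−1 chloramphenicol. It was back-diluted to A600 = 0.01, induced with 40 μM IPTG, and treated with compound for 4 h at 37 °C with shaking. Cells were pelleted, resuspended in PBS and mounted on agarose pads. Membranes were stained with FM 5-96, and FtsZ-GFP localization was imaged by super-resolution microscopy (N-SIM).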

Staphylococcus aureus [16] = assay: Bactericidal activity against methicillin-resistant Staphylococcus aureus BAA 41 assessed as inhibition of bacterial growth at 1 ug/ml incubated for 24 hrs by time-kill assay; format: functional, organism-based; conditions: dose 1.0 µg/ml
Outline: (§5)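 Time-kill: 3 mL culture at 5 × 10^5 CFU mL−1 exposed to compound at several concentrations or to 1% DMSO control at 37 °C with shaking at 250 rpm, over 24 h. 100 μL samples taken at intervals, diluted as needed, and spread on agar. Colonies counted after 24 h at 37 °C.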

Staphylococcus aureus [17] = assay: Bactericidal activity against methicillin-resistant Staphylococcus aureus BAA 41 assessed as inhibition of bacterial growth at 2 ug/ml incubated for 24 hrs by time-kill assay; format: functional, organism-based; conditions: dose 2.0 µg/ml; outline: as §5
Staphylococcus aureus [18] = assay: Bactericidal activity against methicillin-resistant Staphylococcus aureus BAA 41 assessed as inhibition of bacterial growth at 4 ug/ml incubated for 24 hrs by time-kill assay; format: functional; conditions: dose 4 µg/ml; outline: as §5
Staphylococcus aureus [19] = assay: Bactericidal activity against methicillin-resistant Staphylococcus aureus BAA 41 assessed as inhibition of bacterial growth at 8 ug/ml incubated for 24 hrs by time-kill assay; format: functional; conditions: dose 8 µg/ml; outline: as §5
Staphylococcus aureus [20] = assay: Bactericidal activity against methicillin-resistant Staphylococcus aureus BAA 41 assessed as inhibition of bacterial growth incubated for 24 hrs by time-kill assay; format: functional; outline: as §5
[21] = Ratio of MBC for bactericidal activity against methicillin-resistant Staphylococcus aureus BAA 41 to MIC for antibacterial activity against methicillin-resistant Staphylococcus aureus BAA 41; format: functional
Outline: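 MBC: culture at 5 × 10^5 CFU mL−1 incubated overnight at 37 °C with shaking and compound or 1% DMSO, then diluted ≥10-fold and plated on TSA for 24 h at 37 °C. MBC is the lowest concentration giving ≥99.9% reduction of the initial count. MBC is divided by the broth-dilution MIC (A600 < 0.1 after 18 h).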

[22] = target: T2, Cell division protein FtsZ (Staphylococcus aureus) (UniProt P0A031); assay: Inhibition of Staphylococcus aureus FtsZ polymerization assessed as increase in GTPase activity at 1 ug/ml incubated for 40 mins in presence of GTP by malachite green phosphate assay; conditions: dose 1.0 µg/ml
T2 sequence (whole entry): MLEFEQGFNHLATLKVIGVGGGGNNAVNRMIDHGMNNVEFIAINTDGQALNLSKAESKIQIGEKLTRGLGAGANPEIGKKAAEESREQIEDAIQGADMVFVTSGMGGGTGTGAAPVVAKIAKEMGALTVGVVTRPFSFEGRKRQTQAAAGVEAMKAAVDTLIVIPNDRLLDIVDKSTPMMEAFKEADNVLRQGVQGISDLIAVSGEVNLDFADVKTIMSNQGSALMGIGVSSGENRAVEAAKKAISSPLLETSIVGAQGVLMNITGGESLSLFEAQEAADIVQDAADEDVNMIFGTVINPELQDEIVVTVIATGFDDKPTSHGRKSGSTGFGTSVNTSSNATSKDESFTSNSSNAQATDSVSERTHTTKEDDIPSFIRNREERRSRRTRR
Outline: (§6)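 Purified S. aureus FtsZ (3 μM) was preincubated with serially diluted compound in 50 mM MOPS pH 6.5 for 30 min at room temperature; 1% DMSO served as control. MgCl2 (5 mM) and KCl (200 mM) were added, and the reaction was started with 250 μM GTP for 10 min at 37 °C. Malachite green reagent was then developed 30 min at 37 °C, and released phosphate was read at A600.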

[23] = target: T2, Cell division protein FtsZ (Staphylococcus aureus); assay: Inhibition of Staphylococcus aureus FtsZ polymerization assessed as increase in GTPase activity at 5 to 20 ug/ml incubated for 40 mins in presence of GTP by malachite green phosphate assay; conditions: dose 5-20 µg/ml, DDE = dose-dependent effect; outline: as §6

Compound: COCCOc1ccc2c(c1)ncn2-c1ccc2cccc(N3CCC(N)CC3)c2n1
MIC (Bacillus subtilis [1]): > 128 µg/mL
MIC (Staphylococcus aureus [2]): > 128 µg/mL
MIC (Escherichia coli [3]): > 128 µg/mL

Compound: CN(C)C(=O)[C@H](O)[C@H](Cc1ccccc1)NC(=O)c1cc2cc(Cl)ccc2[nH]1
MIC (Bacillus subtilis [1]): 16 µg/mL (≈ 40 µM)
MIC (Staphylococcus aureus [2]): > 128 µg/mL
MIC (Escherichia coli [3]): > 128 µg/mL
MIC (Staphylococcus aureus [4]): > 128 µg/mL
MIC (Staphylococcus aureus [5]): > 128 µg/mL
MIC (Staphylococcus aureus [6]): 32 µg/mL (≈ 80 µM)
MIC (Staphylococcus aureus [7]): > 128 µg/mL
MIC (Staphylococcus aureus [8]): > 128 µg/mL
MIC (Staphylococcus aureus [9]): > 128 µg/mL

Compound: NC(=O)c1c(F)ccc(OCc2nc3cc(Cl)cnc3s2)c1F
MIC (Bacillus subtilis [1]): 0.5 µg/mL (≈ 1.41 µM)
MIC (Staphylococcus aureus [2]): 0.5 µg/mL (≈ 1.41 µM)
MIC (Escherichia coli [3]): > 128 µg/mL
MIC (Staphylococcus aureus [4]): 0.5 µg/mL (≈ 1.41 µM)
MIC (Staphylococcus aureus [5]): 1 µg/mL (≈ 2.81 µM)
MIC (Staphylococcus aureus [6]): 1 µg/mL (≈ 2.81 µM)
MIC (Staphylococcus aureus [7]): 1 µg/mL (≈ 2.81 µM)
MIC (Staphylococcus aureus [8]): 2 µg/mL (≈ 5.62 µM)
MIC (Staphylococcus aureus [9]): 1 µg/mL (≈ 2.81 µM)
MIC (Escherichia coli [10]): 32 µg/mL
MIC (Staphylococcus aureus [11]): 0.5 µg/mL
fractional inhibitory concentration index (FICI) (Staphylococcus aureus [12]): 0.52
Activity (Bacillus subtilis [13]): 33%
Activity (Bacillus subtilis [14]): 135.8 um
inhibition [15]: Active
Activity (Staphylococcus aureus [16]): Active
Activity (Staphylococcus aureus [17]): Active
Activity (Staphylococcus aureus [18]): 0 log10CFU/ml
Activity (Staphylococcus aureus [19]): 0 log10CFU/ml
MBC (Staphylococcus aureus [20]): 2 µg/mL (≈ 5.62 µM)
Ratio [21]: 2
inhibition [22]: 105%
inhibition [23]: Dde

The remaining lines, values ahead:

MIC (Bacillus subtilis [1]): > 128 µg/mL
MIC (Staphylococcus aureus [2]): > 128 µg/mL
MIC (Escherichia coli [3]): > 128 µg/mL
Compound: CC1(C)CC(=O)c2c(C(F)(F)F)nn(-c3ccc(C(N)=O)c(N[C@H]4CC[C@H](OC(=O)CN)CC4)c3)c2C1 [SNX 5422]

MIC (Bacillus subtilis [1]): > 128 µg/mL
MIC (Staphylococcus aureus [2]): > 128 µg/mL
MIC (Escherichia coli [3]): > 128 µg/mL
Compound: COc1ccc(-c2cc3c(C)nc(N)nc3n([C@H]3CC[C@H](OCCO)CC3)c2=O)cn1 [PF-04691502]
